Activity calls are given as the source filed them. The calls are words filed in the database; no cut-off is given here.
Key:
[1] = species on record: Rattus norvegicus; assay: Selectivity ratio of Ki for rat cloned dopamine D2L receptor to Ki for rat cloned dopamine D3 receptor
[2] = target: D(3) dopamine receptor (Rattus norvegicus, UniProt P19020); assay: Displacement of [3H]spiroperidol from rat cloned dopamine D3 receptor expressed in HEK293 cells; format: cell-based
[3] = target: D(2) dopamine receptor (Rattus norvegicus, UniProt P61169); assay: Displacement of [3H]spiroperidol from rat cloned dopamine D2L receptor expressed in HEK293 cells; format: cell-based
Chain of D(2) dopamine receptor (Rattus norvegicus, UniProt P61169) (P61169 whole entry): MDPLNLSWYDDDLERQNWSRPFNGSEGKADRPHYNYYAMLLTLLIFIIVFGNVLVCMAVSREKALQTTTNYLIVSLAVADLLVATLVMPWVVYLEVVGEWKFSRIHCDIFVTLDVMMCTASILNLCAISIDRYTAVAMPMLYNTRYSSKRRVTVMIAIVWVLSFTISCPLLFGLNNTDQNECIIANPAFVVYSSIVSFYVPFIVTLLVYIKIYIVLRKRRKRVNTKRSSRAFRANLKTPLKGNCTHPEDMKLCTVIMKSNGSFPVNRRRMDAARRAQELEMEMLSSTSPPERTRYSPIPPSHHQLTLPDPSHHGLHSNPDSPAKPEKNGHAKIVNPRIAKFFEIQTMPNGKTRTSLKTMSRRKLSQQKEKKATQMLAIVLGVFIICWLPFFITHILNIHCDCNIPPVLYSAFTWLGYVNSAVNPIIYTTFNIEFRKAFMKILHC

[4] = target: T1, D(2) dopamine receptor (Homo sapiens, UniProt P14416); assay: Agonist activity at human cloned dopamine D2 receptor expressed in CHO cells by [35S]GTPgammaS binding assay; format: functional, cell-based
T1 sequence (P14416 whole entry): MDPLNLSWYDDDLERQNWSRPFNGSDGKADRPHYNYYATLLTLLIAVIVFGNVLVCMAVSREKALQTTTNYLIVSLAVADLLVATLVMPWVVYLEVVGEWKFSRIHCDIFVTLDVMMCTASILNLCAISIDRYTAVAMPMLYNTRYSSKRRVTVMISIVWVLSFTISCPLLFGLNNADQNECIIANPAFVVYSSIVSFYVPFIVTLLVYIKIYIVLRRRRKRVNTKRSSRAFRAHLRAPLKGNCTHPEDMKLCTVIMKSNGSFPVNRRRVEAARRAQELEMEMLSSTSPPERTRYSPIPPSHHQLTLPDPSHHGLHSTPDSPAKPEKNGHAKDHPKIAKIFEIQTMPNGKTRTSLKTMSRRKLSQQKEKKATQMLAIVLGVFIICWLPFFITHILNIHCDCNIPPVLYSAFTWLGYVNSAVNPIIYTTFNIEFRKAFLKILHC

[5] = target: T1, D(2) dopamine receptor; assay: Agonist activity at human cloned dopamine D2 receptor expressed in CHO cells by [35S]GTPgammaS binding assay relative to dopamine; format: functional, cell-based
[6] = target: D(3) dopamine receptor (Homo sapiens, UniProt P35462); assay: Agonist activity at human cloned dopamine D3 receptor expressed in CHO cells by [35S]GTPgammaS binding assay; format: functional, cell-based
Chain of D(3) dopamine receptor (Homo sapiens, UniProt P35462) (P35462 whole entry): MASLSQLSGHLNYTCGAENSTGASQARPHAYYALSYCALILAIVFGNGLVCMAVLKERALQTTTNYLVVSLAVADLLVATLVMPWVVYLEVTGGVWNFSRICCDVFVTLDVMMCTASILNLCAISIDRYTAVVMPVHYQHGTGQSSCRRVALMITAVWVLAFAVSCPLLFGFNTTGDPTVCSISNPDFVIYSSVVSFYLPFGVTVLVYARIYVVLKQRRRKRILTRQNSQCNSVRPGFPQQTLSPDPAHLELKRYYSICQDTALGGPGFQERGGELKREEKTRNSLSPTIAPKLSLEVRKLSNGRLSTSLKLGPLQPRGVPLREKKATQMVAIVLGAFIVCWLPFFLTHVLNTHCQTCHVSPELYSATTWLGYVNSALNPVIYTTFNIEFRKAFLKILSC

[7] = test system: Radical scavenging activity; assay: Antioxidant activity assessed as DPPH radical scavenging activity; format: functional
In short: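 Methanolic compound solutions (20–250 µM) mixed 1:1 with 200 µM methanolic DPPH and shaken at 30 °C for 20 min. Absorbance read at 517 nm. Controls were DPPH plus methanol; methanol alone served as background. % scavenging = (A control − A sample)/A control × 100, giving IC50.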

[8] = test system: Rattus norvegicus; assay: Reversal of reserpine-induced akinesia in Sprague-Dawley rat at 10 umol/kg, sc administered 18 hrs post reserpine challenge measured for 6 hrs; format: functional, organism-based
[9] = test system: Rattus norvegicus; assay: Reversal of reserpine-induced akinesia in Sprague-Dawley rat at 5 umol/kg, sc administered 18 hrs post reserpine challenge measured for 6 hrs; format: functional, organism-based

Chain of D(3) dopamine receptor (Rattus norvegicus, UniProt P19020) (P19020 whole entry): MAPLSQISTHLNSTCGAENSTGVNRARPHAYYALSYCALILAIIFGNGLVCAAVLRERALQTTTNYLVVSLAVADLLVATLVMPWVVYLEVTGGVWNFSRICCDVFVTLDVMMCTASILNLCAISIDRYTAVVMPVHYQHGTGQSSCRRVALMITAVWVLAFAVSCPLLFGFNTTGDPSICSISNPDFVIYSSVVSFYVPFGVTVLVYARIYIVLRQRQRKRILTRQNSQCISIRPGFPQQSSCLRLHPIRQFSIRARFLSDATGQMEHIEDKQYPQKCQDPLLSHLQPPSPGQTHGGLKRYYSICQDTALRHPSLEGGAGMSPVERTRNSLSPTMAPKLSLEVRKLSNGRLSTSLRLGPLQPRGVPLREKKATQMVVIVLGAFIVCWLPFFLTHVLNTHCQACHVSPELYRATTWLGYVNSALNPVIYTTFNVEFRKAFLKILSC

Row | Compound | Ratio Ki [1] | Ki [2] [nM] | Ki [3] [nM] | also measured
1 | CCCN(CCN1CCN(c2ccc(-c3ccccc3)cc2)CC1)[C@H]1CCc2nc(N)sc2C1 |  |  |  | EC50 [4]: 33.1 nM; Emax [5]: 104%; EC50 [6]: 1.51 nM
2 | CCCN(CCN1CCN(Cc2cc3ccccc3[nH]2)CC1)C1CCc2c(O)cccc2C1 (configuration not stated) | 33.4 | 5.48 | 183 | 
3 | CCCN(CCN1CCN(c2nccc3ccccc23)CC1)[C@H]1CCc2nc(N)sc2C1 | 121 |  |  | EC50 [6]: 0.82 nM
4 | O=C1O[C@H]([C@@H](O)CO)C(O)=C1O [ASCORBIC ACID] |  |  |  | Activity [7]: Dose-dependent effect; IC50 [7]: 24900 nM
5 | CCCN(CCN1CCN(C(=O)c2c[nH]c3ccccc23)CC1)[C@@H]1CCc2nc(N)sc2C1 | 27.3 | 48.2 | 1320 | 
6 | CCCN(CCN1CCN(c2ccc3[nH]ccc3c2)CC1)C1CCc2c(O)cccc2C1 (configuration not stated) | 7.3 | 10.4 | 76.4 | 
7 | CCCN(CCN1CCN(Cc2ccc3[nH]ccc3c2)CC1)C1CCc2nc(N)sc2C1 (configuration not stated) | 16.4 | 8.07 | 132 | 
8 | CCCN(CCC)CCc1cccc2c1CC(=O)N2 |  |  |  | Activity [9]: Active
9 | CCCN(CCN1CCN(C(=O)c2c[nH]c3ccccc23)CC1)C1CCc2nc(N)sc2C1 (racemic) | 360 | 4.17 | 1500 | Activity [7]: Dose-dependent effect
10 | CCCN(CCN1CCN(c2ccc3[nH]ccc3c2)CC1)[C@@H]1CCc2nc(N)sc2C1 | 8.46 | 15.9 | 134 | 
11 | CCCN(CCN1CCN(C(=O)c2ccc3[nH]ccc3c2)CC1)[C@@H]1CCc2nc(N)sc2C1 | 49.7 | 52.8 | 2630 | 
12 | CCCN(CCN1CCN(C(=O)c2cc3ccccc3[nH]2)CC1)C1CCc2nc(N)sc2C1 (racemic) |  | 4.59 | 852 | Activity [7]: Dose-dependent effect
13 | CCCN(CCN1CCN(C(=O)c2cc3ccccc3[nH]2)CC1)[C@@H]1CCc2nc(N)sc2C1 |  | 54.1 | 2560 | 
14 | CCCN(CCN1CCN(C(=O)c2c[nH]c3ccc(O)cc23)CC1)C1CCc2nc(N)sc2C1 (configuration not stated) | 64.2 | 16.8 | 1080 | 
15 | CCCN(CCN1CCN(Cc2ccc3[nH]ccc3c2)CC1)C1CCc2c(O)cccc2C1 (configuration not stated) | 64.5 | 4.17 | 269 | 

Continued, in another order:

Row | Ratio Ki [1] | Ki [2] [nM] | Ki [3] [nM] | Compound | also measured
16 | 828 | 1.09 | 902 | CCCN(CCN1CCN(C(=O)c2c[nH]c3ccccc23)CC1)[C@H]1CCc2nc(N)sc2C1 | EC50 [4]: 86.4 nM; Emax [5]: 91.6%; EC50 [6]: 0.87 nM
17 | 303 | 4.1 | 1240 | CCCN(CCN1CCN(C(=O)c2ccc3[nH]ccc3c2)CC1)C1CCc2nc(N)sc2C1 (racemic) | Activity [7]: Dose-dependent effect
18 | 334 | 2.78 | 928 | CCCN(CCCN1CCN(C(=O)c2cc3ccccc3[nH]2)CC1)C1CCc2nc(N)sc2C1 (racemic) | 
19 | 736 | 1.4 | 1030 | CCCN(CCN1CCN(C(=O)c2ccc3[nH]ccc3c2)CC1)[C@H]1CCc2nc(N)sc2C1 | Activity [8]: inactive; EC50 [4]: 70.7 nM; Emax [5]: 107%; EC50 [6]: 0.56 nM
20 |  | 1.74 |  | CCCN(CCCCN1CCN(C(=O)c2cc3ccccc3[nH]2)CC1)C1CCc2nc(N)sc2C1 (racemic) | 
21 | 17.8 | 2.19 | 39 | CCCN(CCN1CCN(c2ccc3[nH]ccc3c2)CC1)[C@H]1CCc2nc(N)sc2C1 | Activity [9]: Active; EC50 [4]: 2.96 nM; Emax [5]: 107%; EC50 [6]: 1.26 nM
22 | 24.3 | 1.92 | 46.7 | CCCN(CCN1CCN(c2ccc3[nH]ccc3c2)CC1)C1CCc2nc(N)sc2C1 (racemic) | Activity [7]: Dose-dependent effect; IC50 [7]: 14500 nM
23 | 25.6 | 3.2 | 82.1 | CCCN(CCN1CCN(Cc2c[nH]c3ccccc23)CC1)C1CCc2c(O)cccc2C1 (configuration not stated) | 
24 |  | 1.84 | 1070 | CCCN(CCN1CCN(C(=O)c2cc3ccccc3[nH]2)CC1)[C@H]1CCc2nc(N)sc2C1 | Activity [8]: inactive; Emax [5]: 101%; EC50 [6]: 0.26 nM
